CAL PDZ FP-1: blocks peptide binding to the human CAL PDZ domain. purified CAL PDZ, TMR-peptide fluorescence polarization, 1 h. inhibition, % at 24.9 µM. actives 0.92% (n = 300,000). AID 602252;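 active means mean inhibition of at least 30% with at least half of replicates also reaching 30%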;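 further: 0% = DMSO neutral control and 100% = excess unlabeled competitor peptide PRC23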
Rce1 inhib: yeast Ras-converting enzyme inhibition; Q03530; yeast membranes, quenched prenylated peptide cleavage fluorescence; calls only; actives 0.27% (n = 290,000);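 active means fall in fluorescence gain of 50% or more versus controls, with final raw signal at or below 3038400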;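 further: plate controls were neutral control wells for no effect and wells lacking membranes for full effect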
Target sequence (Q03530 whole entry, looked up): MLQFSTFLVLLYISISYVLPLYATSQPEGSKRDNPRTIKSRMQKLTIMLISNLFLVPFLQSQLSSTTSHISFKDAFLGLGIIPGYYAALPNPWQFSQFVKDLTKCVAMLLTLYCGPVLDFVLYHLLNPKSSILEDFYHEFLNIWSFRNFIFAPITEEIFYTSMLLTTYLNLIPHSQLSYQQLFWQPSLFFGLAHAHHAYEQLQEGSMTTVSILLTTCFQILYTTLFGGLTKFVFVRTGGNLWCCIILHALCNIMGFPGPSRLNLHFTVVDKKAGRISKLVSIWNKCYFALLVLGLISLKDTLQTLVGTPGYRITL
ARNT TACC3 PPI: ARNT/TACC3 interaction disruption. Q9Y6A5. AlphaScreen His-ARNT PAS-B/GST-TACC3 binding, luminescence; TACC3 fragment carries E629A point mutation. inhibition, % at 9.99 µM. actives 0.66% (n = 390,000). AID 623870;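 active means mean inhibition of replicates at least 50% and at least half of replicates each reaching 50%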;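 further: 0% = complete ARNT plus TACC3 wells and 100% = ARNT alone without TACC3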
CAL PDZ FP-2: blocks peptide binding to human CAL PDZ domain; Q9HD26; inhibition, % at 20 µM; purified CAL PDZ, TMR-peptide fluorescence polarization, 1 h; actives 0.02% (n = 330,000);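 active means highest replicate inhibition of at least 40%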;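 further: plate controls were DMSO neutral control wells for no effect and unlabeled competitor peptide control wells for full effect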
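Material – purified CerCALP PDZ construct · Detection – FP readout, S and P plane fluorescence · Measure – percent inhibition from loss of millipolarization · Controls – unlabelled peptide for full inhibition, DMSO wells as neutral · Probe or stimulus – TMR-labelled reporter peptide T*-PRC34 bound in PDZ groove · Times – 1 h at RT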
AI-2 QS modul: modulators of Vibrio harveyi AI-2 quorum sensing system; Vibrio harveyi JMH597 AI-2 luminescence/OD600 ratio, 9 h; hits give low values; strain lacks LuxN and CqsS sensors; 0 = neutral-control median; activity change, % at 7.5 µM; actives 0.4% (n = 300,000); in the data active means activity change below about -75%, passing the limit was not always enough;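 further: luminescence divided by OD600 gain over 9 h not by final OD600 alone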
Starred values were filed as active, the others as inactive; i = inactive; / = no result given; + = active, no number. Most compounds without a hit are left out; they make up all but 1.7% or so of the library.

SMILES	CAL PDZ FP-1	Rce1 inhib	ARNT TACC3 PPI	CAL PDZ FP-2	AI-2 QS modul
O=C(N/N=C/c1ccc(Cl)cc1Cl)c1ccncc1	-6	i	10	-3	8
COc1cccc(/C=N/n2c(N)c(S(=O)(=O)c3cccs3)c3nc4ccccc4nc32)c1	1	i	-4	-1	-5
O=C(N/N=C/c1cc(Br)cc(Br)c1O)c1ccncc1	/	i	/	/	-84*
Cc1ccc(NC(=O)c2cccs2)cc1NC(=O)c1cccnc1	105*	i	-3	-1	17
O=c1[nH]n(-c2ccccc2Cl)c(=O)c2ccccc12	/	i	-14	-1	-3
Fc1ccc(NC(=S)NN=Cc2ccccc2Cl)cc1	-2	/	-1	0	/
CNC(=S)NNC(=O)c1cccc(N(C)C)c1	-3	i	-6	-6	18
O=C(Nc1ccc2cn[nH]c2c1)c1ccccc1F	85*	i	-9	-1	26
COc1ccc(C)cc1NC(=O)C1CCN(S(=O)(=O)c2cccc3nonc23)CC1	1	/	3	-2	/
O=C(NCC1CCN(Cc2ccc(Cl)cc2)CC1)C1CCCN(c2ncnc3c2nc2n3CCCCC2)C1 (centres undefined)	0	i	6	-1	-1
Cc1ccccc1NC(=O)Nc1ccc2c(c1)C(=O)N(C)[C@H]1CC[C@H](CC(=O)O)O[C@@H]1CO2	/	/	-4	/	/
CC(=O)Nc1ccc(S(=O)(=O)Nc2nccs2)cc1	0	i	-3	-1	-7
Cc1ccc2[nH]c3c(N4CCc5ccccc5C4)ncnc3c2c1	-1	i	/	-2	34
COC(=O)c1c(NC(=O)COC(=O)CNC(=O)c2ccco2)sc(C)c1C	58*	i	4	-1	23
CC(=O)N/N=C/c1cc(C(C)(C)C)cc(/C=N/NC(C)=O)c1O	11	i	62*	-2	15
O=C(O)c1ccc(NCc2ccc3c(c2)OCO3)cc1	-2	i	/	-1	-92*
COc1ccc(CN(C)C[C@@H]2OCc3cn(nn3)CCCC(=O)N([C@@H](C)CO)C[C@@H]2C)cc1	/	/	-7	/	/
O=C(COC(=O)c1ccc(Cl)c(S(=O)(=O)NCc2ccccc2)c1)NCC1CCCO1 (centres undefined)	44*	i	-3	0	10
Cc1ccc(N(C(=O)CNC(=O)c2ccco2)C(C(=O)NC2CCCC2)c2ccncc2)cc1C (centres undefined)	2	i	-5	-3	3
CC(=O)N(C1=C(N)C(=O)c2ccccc2C1=O)c1ccccc1	-2	i	12*	1	10
O=C(Nc1ccc(F)cc1)C1CCCN1S(=O)(=O)c1cccc2nsnc12 (centres undefined)	128*	i	3	0	23
Oc1ccccc1C=NNC(=S)Nc1ccc(F)cc1	-1	/	+	-3	/
CN1C(=O)CC(N2CCN(c3ccccc3)CC2)C1=O (centres undefined)	0	i	-9	0	14
CCOC(=O)c1cccc(Nc2ncnc3ccc(C)cc23)c1	-6	i	-3	-4	11
CCC(=O)NC(c1ccc(OC)cc1)c1c(O)ccc2ccccc12 (centres undefined)	-4	i	/	-3	19
SMILES	CAL PDZ FP-1	Rce1 inhib	ARNT TACC3 PPI	CAL PDZ FP-2	AI-2 QS modul
C/C(=N\NC(=S)NC1CCCCC1)c1cccs1	-7	i	9	1	-11
Cc1cc(C)n2nc(CC(=O)NC3CCCCCCC3)nc2n1	/	i	-8	-2	12
O=C(CN1CCOCC1)NNC(=S)Nc1ccc(Cl)cc1	-2	i	39*	1	12
Cc1cccc(C(=O)NCc2nnc(SCC(=O)NC(C)c3ccccc3)n2C)c1 (centres undefined)	-2	i	3	0	17
COc1ccc(CCNS(=O)(=O)c2ccc(Br)s2)cc1	/	i	/	-1	-78*
CC(C)Sc1nc2c(c(=O)[nH]1)C(c1cccs1)C1=C(CC(C)(C)CC1=O)N2 (centres undefined)	/	i	-3	-2	2
COc1ccc(C(=O)c2c3ccc(C(F)(F)F)cc3[n+]([O-])n2CCCC(N)=O)cc1	-1	i	8	1	13
COc1ccc(CC(=O)OCC(=O)Nc2ccc(Cl)c(S(=O)(=O)N(C)C)c2)cc1	/	i	0	0	-56
NCCCn1c(C(=O)c2cc(Cl)c(N)c(Cl)c2)c2ccc(C(F)(F)F)cc2[n+]1[O-]	0	+	5	-3	5
CCOC(=O)c1c(C)c(C(=O)NCc2ccccn2)c(C)n1CC	/	i	48*	1	16
COc1ccc(/C=C/C(=O)NC(=S)NNC(=O)c2cnccn2)cc1	-3	i	61*	0	9
CCC(C(=O)OCC(=O)NC1CCS(=O)(=O)C1)c1ccccc1 (centres undefined)	-1	i	-4	-1	4
COCCCOc1cc(NCc2ccccc2)c2ncn(C(C)C)c2c1	2	/	35	0	/
COC(=O)C[C@H]1CC[C@H](NS(=O)(=O)c2ccccc2F)[C@@H](CO)O1	/	/	-1	/	/
O=C(Nc1ccc(F)cc1F)C1CCCN1S(=O)(=O)c1cccc2nsnc12 (centres undefined)	-3	i	0	-1	1
CCc1ccc2[nH]c(=O)c(C3C(C#N)=C(N)Oc4c3ccc3cccnc43)cc2c1 (centres undefined)	-7	i	48*	-3	9
O=c1ccc2[n+]([O-])c3ccc(O)cc3oc-2c1	71*	i	6	43*	-418*
O=C(CN1CCN(CC(=O)Nc2cccc(F)c2)CC1)Nc1ccc(-c2ccccc2)cc1	58*	i	-1	-1	11
COc1cccc(NC(=O)CCC(=O)Nc2cccc(OC)c2)c1	-3	i	-4	0	25
Cc1ccc(CNC(=O)NCc2ccccc2)cc1	-4	/	0	-4	-49
O=C(Nc1ccc(F)cc1)c1nc[nH]c1C(=O)O	28	i	54*	0	23
CCCCNc1nc(=S)[nH]c2cc(OC)c(OC)cc12	1	i	60*	-2	33
CCOC(=O)c1nnn(-c2nonc2N)c1CN1CCCCCC1	/	i	3	-1	22
CC(=O)c1ccc(NC(=O)CCCCCn2nnc3ccccc3c2=O)cc1	-5	i	0	0	10
CCOCC(=O)Nc1cccc(OC)c1	66*	i	1	-1	12
CCC(=O)NCCCNc1nc2c(C)cccc2cc1C#N	6	/	0	0	14
O=c1c2ccccc2nc2n1CCCN2	-5	i	2	-5	17
CC(Nc1ccc2ccccc2c1)C(=O)N/N=C/c1ccncc1 (centres undefined)	0	/	+	1	/

Bioassay records: PubChem BioAssay, Broad Institute
